Common to all, as to assay type: functional, cell-based
One assay deals with SMMC-7721. The assay can be described thus: Cytotoxicity against of human SMMC7721 cells after 48 hrs by MTT assay. The settings on record: SMMC-7721, 48 h. An outline of the steps:
(§1)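 Cells grown in RPMI-1640 or DMEM with 10% fetal bovine serum, 37 °C, 5% CO2. Seeded at 1 × 10^5 cells/mL; adherent lines attached 12 h before dosing, suspension cells (HL-60) seeded at dosing. Compound given at various concentrations in triplicate for 48 h; 10-hydroxycamptothecin positive control. MTT 4 h at 37 °C, lysis in 20% SDS-50% DMF, formazan read at 595 nm.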
(Formazan colour is commonly taken as a measure of viable cells.)

In a further assay the test system is A549. In words: Cytotoxicity against human A549 cells after 48 hrs by MTT assay. The note with it: A549, 48 h. An outline of the steps:
as §1

The next assay has as its system SK-BR-3. The assay can be described thus: Cytotoxicity against human SK-BR-3 cells after 48 hrs by MTT assay. The settings on record: SK-BR-3, 48 h. An outline of the steps:
as §1

A further assay relates to PANC-1. The assay can be described thus: Cytotoxicity against human PANC1 cells after 48 hrs by MTT assay. The settings on record: PANC-1, 48 h. An outline of the steps:
as §1

For the next assay, the system named is HL-60. The assay can be described thus: Cytotoxicity against human HL60 cells after 48 hrs by MTT assay. The settings on record: HL-60, 48 h. The essentials:
as §1

This is an account of results in ChEMBL document CHEMBL1154841, “Cytotoxic triterpene dilactones from the stems of Kadsura ananosma” (J Nat Prod, 2010).

Each structure is given as a SMILES string. A value given as a limit tells only on which side of the number the result lay.

In general, IC50 refers to the concentration that inhibits the measured activity by half. A higher IC50 goes with a need for much substance. As to `C=C1C([C@@H](C)[C@H]2CC=C(C)C(=O)O2)=CC[C@]2(C)[C@H]1C[C@]1(O)[C@H]3O[C@]34C=CC(=O)OC(C)(C)[C@@H]4[C@H](O)C[C@@H]21` [LONGIPEDLACTONE G], the IC50 with SMMC-7721, with A549, with SK-BR-3, in the assay with PANC-1 and with HL-60 was > 10 µM in each case.

As for `C=C1C([C@@H](C)[C@H]2CC=C(C)C(=O)O2)=CC[C@]2(C)[C@H]1C[C@]1(O)C=C3C=CC(=O)OC(C)(C)[C@@H]3CC[C@@H]21` [LONGIPEDLACTONE A], the IC50 in the assay with SMMC-7721 is > 10 µM; in the assay on A549 it was > 10 µM; with SK-BR-3, > 10 µM; in the assay with PANC-1, > 10 µM; with HL-60, 3.5 µM.

With `C=C1C([C@@H](C)[C@H]2CC=C(C)C(=O)O2)=CC[C@]2(C)[C@H]1C[C@]1(O)C=C3C=CC(=O)OC(C)(C)[C@@H]3[C@H](O)C[C@@H]21` [LONGIPEDLACTONE F], the IC50 in the assay with SMMC-7721 was > 10 µM; in the assay on A549, > 10 µM; with SK-BR-3 it was 7.4 µM; with PANC-1, 8.8 µM; with HL-60, 2.3 µM.

For the compound `C=C1C([C@@H](C)[C@H]2CC=C(C)C(=O)O2)=CC[C@]2(C)[C@H]1C[C@]1(O)[C@H]3O[C@]34C=CC(=O)OC(C)(C)[C@@H]4[C@H](OC(C)=O)C[C@@H]21` [LONGIPEDLACTONE N], the IC50 in the assay with SMMC-7721, with A549, in the assay with SK-BR-3, in the assay with PANC-1 and in the assay on HL-60 was > 10 µM each time.

As to `C=C1[C@@H]2C[C@]3(O)[C@H]4O[C@]45C=CC(=O)OC(C)(C)[C@@H]5[C@H](OC(C)=O)C[C@H]3[C@]2(C)CC[C@@]1(O)[C@@H](C)[C@H]1CC=C(C)C(=O)O1` [LONGIPEDLACTONE P], the concentration for half-maximal inhibition (IC50) in the assay on SMMC-7721, in the assay on A549, with SK-BR-3, in the assay with PANC-1 and in the assay on HL-60 was > 10 µM throughout.

Regarding `C=C1[C@H]([C@@H](C)[C@H]2CC=C(C)C(=O)O2)CC[C@@]2(C)[C@@H]3C[C@@H](OC(C)=O)[C@H]4C(C)(C)OC(=O)C[C@H]5OO[C@]3(C[C@@H]12)C[C@]54O` [LONGIPEDLACTONE K], the IC50 in the assay with SMMC-7721, with A549, with SK-BR-3, in the assay with PANC-1 and in the assay on HL-60 was > 10 µM each time.

In the case of `C=C1C([C@@H](C)[C@H]2CC=C(C)C(=O)O2)=CC[C@]2(C)[C@H]1C[C@]1(O)C=C3C=CC(=O)OC(C)(C)[C@@H]3[C@H](OC(C)=O)C[C@@H]21` [LOGIPEDLACTONE J], the IC50 in the assay with SMMC-7721 was > 10 µM; in the assay with A549, > 10 µM; in the assay with SK-BR-3, 2.8 µM; in the assay with PANC-1, 5.3 µM; in the assay on HL-60 it was 2 µM.

`C=C1C([C@@H](C)[C@H]2CC=C(C)C(=O)O2)=CC[C@]2(C)[C@H]1C[C@]1(O)[C@H]3O[C@]34C=CC(=O)OC(C)(C)[C@@H]4CC[C@@H]21` [LONGIPEDLACTONE D]: the IC50 with SMMC-7721, in the assay with A549, with SK-BR-3, with PANC-1 and in the assay with HL-60 was > 10 µM throughout.

For the compound `C=C1[C@H]([C@@H](C)[C@H]2CC=C(C)C(=O)O2)CC[C@]2(C)[C@H]1C[C@]1(O)C=C3C=CC(=O)OC(C)(C)[C@@H]3[C@H](OC(C)=O)C[C@@H]21` [LONGIPEDLACTONE L], the half-maximal inhibitory concentration (IC50) in the assay with SMMC-7721 is > 10 µM; in the assay with A549 it was > 10 µM; in the assay with SK-BR-3, > 10 µM; in the assay on PANC-1 it was > 10 µM; with HL-60, 7.3 µM.

As to `C=C1[C@@H]2C[C@]3(O)[C@H]4O[C@]45C=CC(=O)OC(C)(C)[C@@H]5[C@H](O)C[C@H]3[C@]2(C)CC[C@@]1(O)[C@@H](C)[C@H]1CC=C(C)C(=O)O1` [LONGIPEDLACTONE I], the IC50 in the assay on SMMC-7721, in the assay with A549, with SK-BR-3, in the assay on PANC-1 and in the assay with HL-60 was > 10 µM each time.

Take `C=C1[C@@H]2C[C@]3(O)C=C4C=CC(=O)OC(C)(C)[C@@H]4[C@H](OC(C)=O)C[C@H]3[C@]2(C)CC[C@@]1(O)[C@@H](C)[C@H]1CC=C(C)C(=O)O1` [LONGIPEDLACTONE M]: the IC50 with SMMC-7721 was > 10 µM; in the assay with A549, > 10 µM; in the assay on SK-BR-3, > 10 µM; with PANC-1, > 10 µM; in the assay with HL-60, 4.1 µM.
